# In ChEMBL document CHEMBL3112586, “Synthesis of neolignans as microtubule stabilisers” (Bioorg Med Chem, 2014):
# Active and inactive are the calls of the source. The rule behind the calls is not given here.
# Assays:
# Mus musculus [1] = experiment: Toxicity in Swiss albino mouse assessed as change in body weight at 5 mg/kg, po (reference value: 24.5 +/- 0.76 g); format: organism-based; parameters: dose 5 mg/kg, route oral; conditions: in vivo
# MCF7 [2] = experiment: Induction of microtubule polymerization in human MCF7 cells assessed as actin-tubulin cytoskeleton stabilization at 10 to 40 uM by confocal microscopy; format: cell-based
# In short: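 MCF-7 cells treated, immunostained for actin and tubulin, and examined by confocal microscopy; paclitaxel-treated cells as positive control.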
# MCF7 [3] = experiment: Cell cycle arrest in human MCF7 cells assessed as accumulation at G1 phase at 5 to 30 uM after 24 hrs by propidium iodide staining-based FACS analysis; format: functional
# In short: (§1)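 MCF-7 in DMEM, 10% FBS, 37 °C, 5% CO2; treated 24 h, harvested, washed cold PBS, resuspended 2 × 10⁶ cells/ml, fixed absolute ethanol, RNase A treated, propidium iodide (50 µg/mL) 30 min room temperature; DNA content by flow cytometry; phase distribution versus untreated control.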
# MDA-MB-231 [4] = experiment: Cytotoxicity against human MDA-MB-231 cells after 48 to 72 hrs by MTT assay; format: functional, cell-based
# In short: (§2)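 Cells in DMEM, 10% FBS, 37 °C, 5% CO2, plated and incubated 24 h; compounds diluted in phenol-red-free DMEM with 0.5% FBS, vehicle control; after exposure, MTT (5 mg/mL stock) added 3 h, formazan dissolved in DMSO, absorbance 570 nm; IC50 derived; podophyllotoxin and tamoxifen positive controls.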
# HEK293 = experiment: Cytotoxicity against human HEK293 cells after 24 hrs by MTT assay; format: cell-based; conditions: HEK293, 24 h; in short: as §2
# MDA-MB-231 [5] = experiment: Cytotoxicity against human MDA-MB-231 cells after 72 hrs by MTT assay; format: functional, cell-based; conditions: MDA-MB-231, 72 h; in short: as §2
# MDA-MB-231 [6] = experiment: Cytotoxicity against human MDA-MB-231 cells after 48 hrs by MTT assay; format: functional, cell-based; conditions: MDA-MB-231, 48 h; in short: as §2
# MCF7 [7] = experiment: Cytotoxicity against human MCF7 cells after 48 hrs by MTT assay; format: functional, cell-based; conditions: MCF7, 48 h; in short: as §2
# Mus musculus [8] = experiment: Toxicity in Swiss albino mouse assessed as change in eosinophil count at 5 to 1000 mg/kg, po relative to control; format: organism-based; parameters: dose 5-1000 mg/kg, route oral; conditions: in vivo
# Mus musculus [9] = experiment: Toxicity in Swiss albino mouse assessed as change in lymphocyte count at 5 to 1000 mg/kg, po relative to control; format: organism-based; parameters: dose 5-1000 mg/kg, route oral; conditions: in vivo
# Homo sapiens = species: Homo sapiens; experiment: Induction of microtubule stabilization (unknown origin) at 4 to 20 uM
# MCF7 [10] = experiment: Cell cycle arrest in human MCF7 cells assessed as accumulation at G2/M phase at 5 to 30 uM after 24 hrs by propidium iodide staining-based FACS analysis; format: functional; in short: as §1
# Mus musculus [11] = experiment: Toxicity in Swiss albino mouse assessed as absolute heart weight at 5 to 1000 mg/kg, po relative to control; format: organism-based; parameters: dose 5-1000 mg/kg, route oral; conditions: in vivo
# Mus musculus [12] = experiment: Toxicity in Swiss albino mouse assessed as absolute liver weight at 5 to 1000 mg/kg, po relative to control; format: organism-based; parameters: dose 5-1000 mg/kg, route oral; conditions: in vivo
# Mus musculus [13] = experiment: Toxicity in Swiss albino mouse assessed as absolute lungs weight at 5 to 1000 mg/kg, po relative to control; format: organism-based; parameters: dose 5-1000 mg/kg, route oral; conditions: in vivo
# Mus musculus [14] = experiment: Toxicity in Swiss albino mouse assessed as relative liver weight at 5 to 1000 mg/kg, po relative to control; format: organism-based; parameters: dose 5-1000 mg/kg, route oral; conditions: in vivo
# In short: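 One oral dose (5–1000 mg/kg; DMSO then 0.7% carboxymethyl cellulose vehicle; controls vehicle-only) was given to groups of 6 mice (3 male, 3 female). On day 7 the animals were sacrificed and necropsied for gross pathology. Absolute and relative weights of vital organs were recorded and compared with control.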
# Mus musculus [15] = experiment: Toxicity in Swiss albino mouse assessed as change in cholesterol level at 50 mg/kg, po (reference value: 81.64 +/- 4.26 mg/dL); format: organism-based; parameters: dose 50 mg/kg, route oral; conditions: in vivo
# Mus musculus [16] = experiment: Toxicity in Swiss albino mouse assessed as change in cholesterol level at 5 mg/kg, po (reference value: 81.64 +/- 4.26 mg/dL); format: organism-based; parameters: dose 5 mg/kg, route oral; conditions: in vivo
# Mus musculus [17] = experiment: Toxicity in Swiss albino mouse assessed as change in serum protein level at 1000 mg/kg, po (reference value: 1.11 +/- 0.14 mg/ml); format: organism-based; parameters: dose 1000 mg/kg, route oral; conditions: in vivo
# Mus musculus [18] = experiment: Toxicity in Swiss albino mouse assessed as change in serum protein level at 300 mg/kg, po (reference value: 1.11 +/- 0.14 mg/ml); format: organism-based; parameters: dose 300 mg/kg, route oral; conditions: in vivo
# Mus musculus [19] = experiment: Toxicity in Swiss albino mouse assessed as change in triglyceride level at 1000 mg/kg, po (reference value: 121.45 +/- 24.02 mg/dL); format: organism-based; parameters: dose 1000 mg/kg, route oral; conditions: in vivo
# Mus musculus [20] = experiment: Toxicity in Swiss albino mouse assessed as change in triglyceride level at 50 mg/kg, po (reference value: 121.45 +/- 24.02 mg/dL); format: organism-based; parameters: dose 50 mg/kg, route oral; conditions: in vivo
# Mus musculus [21] = experiment: Toxicity in Swiss albino mouse assessed as change in triglyceride level at 5 mg/kg, po (reference value: 121.45 +/- 24.02 mg/dL); format: organism-based; parameters: dose 5 mg/kg, route oral; conditions: in vivo
# Mus musculus [22] = experiment: Toxicity in Swiss albino mouse assessed as change in creatinine level at 300 mg/kg, po (reference value: 0.63 +/- 0.18 mg/dL); format: organism-based; parameters: dose 300 mg/kg, route oral; conditions: in vivo
# Mus musculus [23] = experiment: Toxicity in Swiss albino mouse assessed as change in creatinine level at 50 mg/kg, po (reference value: 0.63 +/- 0.18 mg/dL); format: organism-based; parameters: dose 50 mg/kg, route oral; conditions: in vivo
# Mus musculus [24] = experiment: Toxicity in Swiss albino mouse assessed as change in albumin level at 50 mg/kg, po (reference value: 3.35 +/- 0.51 g/dL); format: organism-based; parameters: dose 50 mg/kg, route oral; conditions: in vivo
# Mus musculus [25] = experiment: Toxicity in Swiss albino mouse assessed as change in SGOT level at 1000 mg/kg, po (reference value: 25.27 +/- 1.32 U/L); format: organism-based; parameters: dose 1000 mg/kg, route oral; conditions: in vivo
# Mus musculus [26] = experiment: Toxicity in Swiss albino mouse assessed as change in ALKP level at 1000 mg/kg, po (reference value: 218.67 +/- 12.43 U/L); format: organism-based; parameters: dose 1000 mg/kg, route oral; conditions: in vivo
# Mus musculus [27] = experiment: Toxicity in Swiss albino mouse assessed as change in ALKP level at 5 mg/kg, po (reference value: 218.67 +/- 12.43 U/L); format: organism-based; parameters: dose 5 mg/kg, route oral; conditions: in vivo
# Mus musculus [28] = experiment: Toxicity in Swiss albino mouse assessed as change in WBC count at 300 mg/kg, po (reference value: 14.2 +/- 7.49 X 10^3/mm'3); format: organism-based; parameters: dose 300 mg/kg, route oral; conditions: in vivo
# Mus musculus [29] = experiment: Toxicity in Swiss albino mouse assessed as change in WBC count at 5 mg/kg, po (reference value: 14.2 +/- 7.49 X 10^3/mm'3); format: organism-based; parameters: dose 5 mg/kg, route oral; conditions: in vivo
# Mus musculus [30] = experiment: Toxicity in Swiss albino mouse assessed as change in total haemoglobin level at 50 mg/kg, po (reference value: 11.39 +/- 0.84 g/dL); format: organism-based; parameters: dose 50 mg/kg, route oral; conditions: in vivo
# Mus musculus [31] = experiment: Toxicity in Swiss albino mouse assessed as change in body weight at 1000 mg/kg, po (reference value: 24.5 +/- 0.76 g); format: organism-based; parameters: dose 1000 mg/kg, route oral; conditions: in vivo
# Mus musculus [32] = experiment: Toxicity in Swiss albino mouse assessed as change in body weight at 300 mg/kg, po (reference value: 24.5 +/- 0.76 g); format: organism-based; parameters: dose 300 mg/kg, route oral; conditions: in vivo
# Mus musculus [33] = experiment: Toxicity in Swiss albino mouse assessed as change in body weight at 50 mg/kg, po (reference value: 24.5 +/- 0.76 g); format: organism-based; parameters: dose 50 mg/kg, route oral; conditions: in vivo
smiles,measurement,setting,value
CCOC(=O)/C=C/c1ccc(O)c(/C(=C/c2ccc(O)cc2)C(=O)OCC)c1,Activity,Mus musculus [1],24.33 g
same,Activity,MCF7 [2],inactive
same,Activity,MCF7 [3],inactive
same,Activity,MDA-MB-231 [4],Active
same,IC50,HEK293,12 µM
same,IC50,MDA-MB-231 [5],0.45 µM
same,IC50,MDA-MB-231 [6],6.47 µM
same,IC50,MCF7 [7],9.29 µM
same,Activity,Mus musculus [8],Non-toxic
same,Activity,Mus musculus [9],Non-toxic
same,Activity,Homo sapiens,Active
same,Activity,MCF7 [10],Active
same,Activity,Mus musculus [11],Non-toxic
same,Activity,Mus musculus [12],Non-toxic
same,Activity,Mus musculus [13],Non-toxic
same,Activity,Mus musculus [14],Non-toxic
same,Activity,Mus musculus [15],58.62 mg/dL
same,Activity,Mus musculus [16],75.94 mg/dL
same,Activity,Mus musculus [17],1.02 mg/mL
same,Activity,Mus musculus [18],0.92 mg/mL
same,Activity,Mus musculus [19],156.83 mg/dL
same,Activity,Mus musculus [20],147.23 mg/dL
same,Activity,Mus musculus [21],106.46 mg/dL
same,Activity,Mus musculus [22],0.79 mg/dL
same,Activity,Mus musculus [23],1.45 mg/dL
same,Activity,Mus musculus [24],2.76 g/dL
same,Activity,Mus musculus [25],53.29 U/L
same,Activity,Mus musculus [26],143.89 U/L
same,Activity,Mus musculus [27],227.47 U/L
same,Activity,Mus musculus [28],13.76 ×10³ /mm3
same,Activity,Mus musculus [29],14.6 ×10³ /mm3
same,Activity,Mus musculus [30],10.67 g/dL
same,Activity,Mus musculus [31],26.5 g
same,Activity,Mus musculus [32],25 g
same,Activity,Mus musculus [33],24.83 g
